From ChEMBL document CHEMBL1122045, “Synthesis and pharmacological evaluation of reduced diastereoisomeric and quaternary ammonium derivatives of calcium antagonistic (methylenedioxy)indenes on the isolated rat aorta” (J Med Chem, 1982)

Tests used:
[1] = species: Rattus norvegicus; experiment: Evaluated for its potency against norepinephrine (NE) (at a dose level of 10 E-7 M) induced aortic contractions in male Sprague-Dawley rats.; format: functional; settings: Aorta
Summary of the method: (§1)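 Thoracic aorta segments (2.5 cm) from male Sprague–Dawley rats (250–300 g) were equilibrated 1–1.5 h, then contracted with NE 1×10^-7 M or KCl 40 mM, final bath levels. Compound was added in rising concentrations, up to 30 min per step. Tension was taken as % of pre-drug control, fatigue-adjusted. Per-tissue probit transform with linear regression gave IC50.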

[2] = species: Rattus norvegicus; experiment: Evaluated for its potency (IC 50) against potassium Chloride (KCl) (at a dose level of 40 mM) induced aortic contractions in male Sprague-Dawley rats.; format: functional; settings: Aorta; summary of the method: as §1

Structure (SMILES)	IC50 [1] [µM]	IC50 [2] [µM]
CCC[C@@H]1Cc2cc3c(cc2[C@H]1N(C)C)OCO3	383	98.9
CCCC[C@@H]1Cc2cc3c(cc2[C@H]1N(C)C)OCO3	151	31.1
CCCC[C@@H]1Cc2cc3c(cc2[C@@H]1N(C)C)OCO3	37.9	17.4
CCC[C@@H]1Cc2cc3c(cc2[C@@H]1N(C)C)OCO3	59.4	30
CCCC1=Cc2cc3c(cc2C1N(C)C)OCO3 (stereo not given)	78.2	21.4
CCCC1=Cc2cc3c(cc2C1[N+](C)(C)C)OCO3 (stereo not given)	382	547

Second part, the molecule after the results:

IC50 [1] [µM]	IC50 [2] [µM]	Structure (SMILES)
74.1	20.3	CCCCC1=Cc2cc3c(cc2C1N(C)C)OCO3 (stereo not given)
128	169	CCCCC1=Cc2cc3c(cc2C1[N+](C)(C)C)OCO3 (stereo not given)
1020	871	CCC[C@@H]1Cc2cc3c(cc2[C@@H]1[N+](C)(C)C)OCO3
281	175	CCCC[C@@H]1Cc2cc3c(cc2[C@@H]1[N+](C)(C)C)OCO3
